Results as given in article PMC4862007 (Cell metabolism, 2015).

Target: T1, ABHD5 / PLIN1 (luciferase complementation) (Mus musculus, UniProt Q9DBL9)
T1 sequence (Q9DBL9 1-351): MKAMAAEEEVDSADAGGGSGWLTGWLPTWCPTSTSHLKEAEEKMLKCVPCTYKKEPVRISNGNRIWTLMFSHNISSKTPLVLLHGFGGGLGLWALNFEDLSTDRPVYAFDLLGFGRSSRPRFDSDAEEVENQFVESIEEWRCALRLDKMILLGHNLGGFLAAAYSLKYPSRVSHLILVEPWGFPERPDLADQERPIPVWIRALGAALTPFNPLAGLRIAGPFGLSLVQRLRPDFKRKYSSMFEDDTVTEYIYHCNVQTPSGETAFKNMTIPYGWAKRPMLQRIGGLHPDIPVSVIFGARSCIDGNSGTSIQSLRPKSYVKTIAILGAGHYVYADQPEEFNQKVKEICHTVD
T1 sequence (Q8CGN5 1-517 partner): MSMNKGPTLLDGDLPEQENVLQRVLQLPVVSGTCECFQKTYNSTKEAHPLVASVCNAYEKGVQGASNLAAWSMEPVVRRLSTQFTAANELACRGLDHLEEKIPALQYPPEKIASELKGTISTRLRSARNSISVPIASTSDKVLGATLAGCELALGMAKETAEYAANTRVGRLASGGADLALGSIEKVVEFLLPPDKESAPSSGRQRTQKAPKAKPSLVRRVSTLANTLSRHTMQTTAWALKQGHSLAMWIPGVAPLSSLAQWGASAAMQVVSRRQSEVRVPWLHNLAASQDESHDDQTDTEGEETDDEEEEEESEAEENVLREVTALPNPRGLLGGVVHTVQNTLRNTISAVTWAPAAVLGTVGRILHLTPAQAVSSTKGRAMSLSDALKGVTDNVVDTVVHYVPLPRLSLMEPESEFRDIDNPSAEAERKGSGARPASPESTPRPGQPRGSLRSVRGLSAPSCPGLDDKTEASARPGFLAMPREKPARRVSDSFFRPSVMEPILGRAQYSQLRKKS
Assay: luciferase complementation, disruption of ABHD5-PLIN1 binding
Type: biochemical
Conditions: mixed 293T lysates, 4 h, room temperature; n=8
How it was run: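 Lysates are prepared separately from transfected 293T cells and equal amounts of each are combined. Test compound is added in DMSO, with a DMSO vehicle control. After 4 h at room temperature, complementation is read as luciferase activity.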

CCCCNC(=O)Nc1ccc2c(c1)N(C)C(=O)c1ccccc1S2 [SR-4995]
IC50: 200 ± 30 nM

Cc1ccc2c(CC(=O)N3CCN(S(=O)(=O)c4ccc5c(c4)OCCO5)CC3)coc2c1 [SR-4559]
IC50: 510 ± 60 nM
